Laboratory results taken from ChEMBL document CHEMBL1926614, “Substituted thiazoles V. synthesis and antitumor activity of novel thiazolo[2,3-b]quinazoline and pyrido[4,3-d]thiazolo[3,2-a]pyrimidine analogues” (2012).

Assays:
Assay type in all cases: functional
[1] = test system: UACC-257; experiment: Growth inhibition of human UACC257 cells at 10 uM after 48 hrs by coulter counting; settings: UACC-257, 48 h, read-out: GI
How it was run: (§1)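 Single-dose screen in the NCI 60 human tumor cell line panel (nine subpanels). Compounds dissolved in DMSO and diluted in phosphate buffered saline, keeping final DMSO below 1%. Added in duplicate wells to cells at 6 × 10⁴ cells/ml. Controls held PBS and DMSO at matching dilutions. Incubated at 37 °C, humidified, 5% CO₂. Reported as percent growth of treated cells.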

[2] = test system: UACC-62; experiment: Growth inhibition of human UACC62 cells at 10 uM after 48 hrs by coulter counting; settings: UACC-62, 48 h, read-out: GI; how it was run: as §1
[3] = test system: SF-539; experiment: Growth inhibition of human SF539 cells at 10 uM after 48 hrs by coulter counting; settings: SF-539, 48 h, read-out: GI
How it was run: (§2)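 Single-dose primary screen across the full NCI 60-cell-line panel. Stocks were made in DMSO and diluted in PBS to a final DMSO below 1%. Cultures at 6 × 10⁴ cells/ml were run in duplicate wells alongside PBS/DMSO vehicle controls at 37 °C in humidified 5% CO₂. Data were expressed as percent growth of treated cells.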

[4] = test system: CCRF-CEM; experiment: Growth inhibition of human CCRF-CEM cells at 10 uM after 48 hrs by coulter counting; settings: read-out: GI; how it was run: as §2
[5] = test system: HL-60(TB); experiment: Growth inhibition of human HL-60(TB) cells at 10 uM after 48 hrs by coulter counting; settings: HL-60, 48 h, read-out: GI
How it was run: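 Test compound was dissolved in DMSO and diluted in phosphate-buffered saline to a final DMSO level below 1%. Dilutions were plated in duplicate with cell culture at 6 × 10⁴ cells/ml. Vehicle controls held PBS and DMSO at matching dilutions. Incubation was at 37 °C, humidified, under 5% CO₂. Data were reported as percent growth of treated cells.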

[6] = test system: K562; experiment: Growth inhibition of human K562 cells at 10 uM after 48 hrs by coulter counting; settings: K562, 48 h, read-out: GI; how it was run: as §2
[7] = test system: MOLT-4; experiment: Growth inhibition of human MOLT4 cells at 10 uM after 48 hrs by coulter counting; settings: MOLT-4, 48 h, read-out: GI; how it was run: as §2
[8] = test system: RPMI-8226; experiment: Growth inhibition of human RPMI8226 cells at 10 uM after 48 hrs by coulter counting; settings: RPMI-8226, 48 h, read-out: GI; how it was run: as §2
[9] = test system: A549; experiment: Growth inhibition of human A549 cells at 10 uM after 48 hrs by coulter counting; settings: A549, 48 h, read-out: GI; how it was run: as §2
[10] = test system: EKVX; experiment: Growth inhibition of human EKVX cells at 10 uM after 48 hrs by coulter counting; settings: read-out: GI; how it was run: as §2
[11] = test system: HOP-62; experiment: Growth inhibition of human HOP62 cells at 10 uM after 48 hrs by coulter counting; settings: HOP-62, 48 h, read-out: GI; how it was run: as §2
[12] = test system: NCI-H226; experiment: Growth inhibition of human NCI-H226 cells at 10 uM after 48 hrs by coulter counting; settings: NCI-H226, 48 h, read-out: GI; how it was run: as §2
[13] = test system: NCI-H23; experiment: Growth inhibition of human NCI-H23 cells at 10 uM after 48 hrs by coulter counting; settings: NCI-H23, 48 h, read-out: GI; how it was run: as §2
[14] = Growth inhibition of human NCI-322M cells at 10 uM after 48 hrs by coulter counting; settings: read-out: GI; how it was run: as §2
[15] = test system: NCI-H460; experiment: Growth inhibition of human NCI-H460 cells at 10 uM after 48 hrs by coulter counting; settings: NCI-H460, 48 h, read-out: GI; how it was run: as §2
[16] = test system: NCI-H522; experiment: Growth inhibition of human NCI-H522 cells at 10 uM after 48 hrs by coulter counting; settings: NCI-H522, 48 h, read-out: GI; how it was run: as §2
[17] = test system: HCT-116; experiment: Growth inhibition of human HCT116 cells at 10 uM after 48 hrs by coulter counting; settings: HCT-116, 48 h, read-out: GI; how it was run: as §2
[18] = test system: HCC 2998; experiment: Growth inhibition of human HCC2998 cells at 10 uM after 48 hrs by coulter counting; settings: HCC 2998, 48 h, read-out: GI; how it was run: as §2
[19] = test system: HT-29; experiment: Growth inhibition of human HT-29 cells at 10 uM after 48 hrs by coulter counting; settings: HT-29, 48 h, read-out: GI; how it was run: as §2
[20] = test system: KM12; experiment: Growth inhibition of human KM12 cells at 10 uM after 48 hrs by coulter counting; settings: KM12, 48 h, read-out: GI; how it was run: as §2
[21] = test system: SF-268; experiment: Growth inhibition of human SF268 cells at 10 uM after 48 hrs by coulter counting; settings: SF-268, 48 h, read-out: GI; how it was run: as §2
[22] = test system: SF-295; experiment: Growth inhibition of human SF295 cells at 10 uM after 48 hrs by coulter counting; settings: SF-295, 48 h, read-out: GI; how it was run: as §2
[23] = test system: SNB-19; experiment: Growth inhibition of human SNB19 cells at 10 uM after 48 hrs by coulter counting; settings: SNB-19, 48 h, read-out: GI; how it was run: as §2
[24] = test system: SNB-75; experiment: Growth inhibition of human SNB75 cells at 10 uM after 48 hrs by coulter counting; settings: SNB-75, 48 h, read-out: GI; how it was run: as §2
[25] = test system: U-251; experiment: Growth inhibition of human U251 cells at 10 uM after 48 hrs by coulter counting; settings: U-251, 48 h, read-out: GI; how it was run: as §1
[26] = test system: LOX IMVI; experiment: Growth inhibition of human LOXIMVI cells at 10 uM after 48 hrs by coulter counting; settings: read-out: GI; how it was run: as §2
[27] = test system: M14; experiment: Growth inhibition of human M14 cells at 10 uM after 48 hrs by coulter counting; settings: M14, 48 h, read-out: GI; how it was run: as §2
[28] = test system: MDA-MB-435; experiment: Growth inhibition of human MDA-MB-435 cells at 10 uM after 48 hrs by coulter counting; settings: MDA-MB-435, 48 h, read-out: GI; how it was run: as §2
[29] = test system: SK-MEL-2; experiment: Growth inhibition of human SK-MEL-2 cells at 10 uM after 48 hrs by coulter counting; settings: SK-MEL-2, 48 h, read-out: GI; how it was run: as §2
[30] = test system: SK-MEL-28; experiment: Growth inhibition of human SK-MEL-28 cells at 10 uM after 48 hrs by coulter counting; settings: SK-MEL-28, 48 h, read-out: GI; how it was run: as §2
[31] = test system: SK-MEL-5; experiment: Growth inhibition of human SK-MEL-5 cells at 10 uM after 48 hrs by coulter counting; settings: SK-MEL-5, 48 h, read-out: GI; how it was run: as §2
[32] = test system: IGROV-1; experiment: Growth inhibition of human IGROV1 cells at 10 uM after 48 hrs by coulter counting; settings: IGROV-1, 48 h, read-out: GI; how it was run: as §2
[33] = test system: OVCAR-4; experiment: Growth inhibition of human OVCAR4 cells at 10 uM after 48 hrs by coulter counting; settings: OVCAR-4, 48 h, read-out: GI; how it was run: as §2
[34] = test system: NCI/ADR-RES; experiment: Growth inhibition of human NCI/ADR-RES cells at 10 uM after 48 hrs by coulter counting; settings: read-out: GI; how it was run: as §2
[35] = test system: A498; experiment: Growth inhibition of human A498 cells at 10 uM after 48 hrs by coulter counting; settings: A498, 48 h, read-out: GI; how it was run: as §2
[36] = test system: ACHN; experiment: Growth inhibition of human ACHN cells at 10 uM after 48 hrs by coulter counting; settings: read-out: GI; how it was run: as §2
[37] = test system: CAKI-1; experiment: Growth inhibition of human Caki1 cells at 10 uM after 48 hrs by coulter counting; settings: CAKI-1, 48 h, read-out: GI; how it was run: as §2
[38] = test system: UO-31; experiment: Growth inhibition of human UO31 cells at 10 uM after 48 hrs by coulter counting; settings: UO-31, 48 h, read-out: GI; how it was run: as §1
[39] = test system: DU-145; experiment: Growth inhibition of human DU145 cells at 10 uM after 48 hrs by coulter counting; settings: DU-145, 48 h, read-out: GI; how it was run: as §2
[40] = test system: MCF7; experiment: Growth inhibition of human MCF7 cells at 10 uM after 48 hrs by coulter counting; settings: MCF7, 48 h, read-out: GI; how it was run: as §2
[41] = test system: BT-549; experiment: Growth inhibition of human BT549 cells at 10 uM after 48 hrs by coulter counting; settings: BT-549, 48 h, read-out: GI; how it was run: as §2
[42] = test system: T47D; experiment: Growth inhibition of human T47D cells at 10 uM after 48 hrs by coulter counting; settings: read-out: GI; how it was run: as §1

Measured: inhibition of growth at 10 µM

CC1=CSC2=NC3=C(CCC/C3=C\c3ccccc3)C(c3ccccc3)N12 (configuration not stated)
13.8%: [6]
13.3%: [24]
11.4%: [37]
28.8%: [38]
11.2%: [12]
> 10%: all other assays above
